Results on 13 compounds are retold here after PMC7409366 (Bioorganic chemistry, 2020).

The EC50 is the concentration at which the effect is half-maximal. Usually IC50 stands for the point on the concentration scale where inhibition reaches its midpoint.

Test [1] has as its target T1, FPR2 (Homo sapiens, UniProt P25090).
T1 sequence (P25090 1-351): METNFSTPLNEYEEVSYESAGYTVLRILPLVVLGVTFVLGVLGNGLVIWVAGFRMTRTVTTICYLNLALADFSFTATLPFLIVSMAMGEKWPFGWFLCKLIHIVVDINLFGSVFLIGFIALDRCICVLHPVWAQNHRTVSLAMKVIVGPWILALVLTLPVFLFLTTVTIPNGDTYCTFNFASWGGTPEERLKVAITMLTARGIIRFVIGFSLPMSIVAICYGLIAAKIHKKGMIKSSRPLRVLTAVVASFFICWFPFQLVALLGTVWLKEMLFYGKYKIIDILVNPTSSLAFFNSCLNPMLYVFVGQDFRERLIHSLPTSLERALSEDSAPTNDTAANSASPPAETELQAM
Put plainly: Ca2+ mobilization in FPR2-transfected HL60 cells. The format is cell-based. (In general: Calcium assays in cells follow changes in intracellular calcium, usually with a dye or a luminescent sensor.)

Test [2] concerns the target T2, FPR1 (Homo sapiens, UniProt P21462).
T2 sequence (P21462 1-350): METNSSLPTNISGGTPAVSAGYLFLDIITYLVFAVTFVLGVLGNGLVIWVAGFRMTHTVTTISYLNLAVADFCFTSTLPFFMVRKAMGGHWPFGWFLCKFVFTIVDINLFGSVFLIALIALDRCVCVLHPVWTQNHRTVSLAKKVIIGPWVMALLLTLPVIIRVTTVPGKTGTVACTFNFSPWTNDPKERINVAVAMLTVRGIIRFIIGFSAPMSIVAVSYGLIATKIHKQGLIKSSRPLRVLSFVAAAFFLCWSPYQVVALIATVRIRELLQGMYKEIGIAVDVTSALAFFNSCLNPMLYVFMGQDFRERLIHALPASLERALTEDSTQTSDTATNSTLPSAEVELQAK
Briefly: Ca2+ mobilization in FPR1-transfected HL60 cells. The format is cell-based.

The subject of test [3] is human neutrophils. Put plainly: Human neutrophil chemotaxis. It counts as cell-based. The following applies: read-out: Chemotaxis EC50. The method, boiled down: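 Neutrophils from healthy-donor blood purified by dextran sedimentation, Histopaque 1077 gradient and hypotonic red-cell lysis, then washed twice into Ca/Mg-free HBSS; preparations >95% pure by light microscopy and >98% viable by trypan blue.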

The test system of test [4] is human neutrophils. Briefly: Desensitization of human neutrophil chemotaxis toward WKYMVm. It counts as cell-based. To be noted: 0.5 h, read-out: Chemotaxis IC50.
In test [5] the test system is collagen-induced arthritis and antigen-induced arthritis. The following applies: 30 mg/kg i.p., mice, both models; cited from earlier work.
In test [6] the test system is CFA-induced rheumatoid arthritis in rats. Put plainly: Incapacitance test in CFA-induced rheumatoid arthritis. The following applies: for Δ Weight (incapacitance test): day 14 after CFA. The format is in vivo, rat.
In a further test the test system is FPR3. To be noted: read-out: FPR3 EC50; EC10; cited from earlier work.
The target in test [7] is T2, FPR1. The following applies: read-out: FPR1 EC50; EC10; cited from earlier work.
The target in test [8] is T1, FPR2. The following applies: read-out: FPR2 EC50; EC10; cited from earlier work.
For test [9], the system named is CFA-induced rheumatoid arthritis in rats. Put plainly: Paw pressure test in CFA-induced rheumatoid arthritis. It counts as in vivo, rat.

Like-named read-outs stand apart in the source and are kept apart here.

As to `COc1cccc(NC(=O)c2cc(-c3ccncc3)c(C)n(CC(=O)Nc3ccc(Br)cc3)c2=O)c1` [Compound 6c, 1-[(4-Bromophenylcarbamoyl)methyl]-2-methyl-6-oxo-1,6-dihydro-[3,4′]bipyridinyl-5-carboxylic acid (3-methoxyphenyl) amide], the EC50 on FPR2 [1] is 1800 ± 210 nM; on FPR1 [2], 1.4 ± 0.4 µM.

Take `CCOC(=O)c1cc(C(=O)Nc2cccc(OC)c2)c(=O)n(CC(=O)Nc2ccc(Br)cc2)c1C` [Compound 6a, 1-[(4-Bromophenylcarbamoyl)methyl]-5-(3-methoxyphenylcarbamoyl)-2-methyl-6-oxo-1,6-dihydropyridine-3-carboxylic acid ethyl ester]: the results for the EC50 on FPR2 [1] and at FPR1 [2] were 28900 ± 2700 nM and 0.4 ± 0.1 µM, respectively. Further, on FPR1 [2] (FPR1 versus FPR2 EC50), the “preference for FPR1” value is listed as “about 72 fold”.

As to `COc1ccc(-c2cc(C#N)c(=O)n(CC(=O)Nc3ccc(Br)cc3)c2C)cc1` [Compound 2b, N-(4-Bromophenyl)-2-[3-cyano-5-(4-methoxyphenyl)-6-methyl-2-oxopyridin-1(2H)-yl]acetamide], the values for the EC50 at FPR2 [1] and on FPR1 [2] were 480 ± 80 nM and 1 ± 0.2 µM, respectively.

On to `CCOC(=O)c1cc(C#N)c(=O)n(CC(=O)Nc2ccc(Br)cc2)c1C` [Compound 2d, 1-[(4-Bromophenylcarbamoyl)-methyl]-5-cyano-2-methyl-6-oxo-1,6-dihydropyridine-3-carboxylic acid ethyl ester], for which the EC50 was determined as 3 µM at FPR1 [2] (read-out: FPR1-HL60 EC50, Ca2+ mobilization, mean of three independent experiments, N.A. = no activity (efficacy < 20% and EC50 < 50 μM as printed)); 13 ± 1 nM in the test with human neutrophils [3]. Moreover, the IC50 in the test with human neutrophils [4] was determined as 8.4 ± 1.2 µM.

For the compound `COc1ccc(NC(=O)c2cc(C#N)c(=O)n(CC(=O)Nc3ccc(Br)cc3)c2C)cc1` [Compound 9b, 1-[(4-Bromophenylcarbamoyl)methyl]-5-cyano-2-methyl-6-oxo-1,6-dihydro-pyridine-3-carboxylic acid (4-methoxyphenyl) amide], the EC50 on FPR2 [1] was found to be 440 ± 120 nM; on FPR1 [2] it was 0.96 ± 0.39 µM.

Consider `CCOC(=O)c1cc(C(=O)Nc2ccc(OC)cc2)c(=O)n(CC(=O)Nc2ccc(Br)cc2)c1C` [Compound 6b, 1-[(4-Bromophenylcarbamoyl)methyl]-5-(4-methoxyphenylcarbamoyl)-2-methyl-6-oxo-1,6-dihydropyridine-3-carboxylic acid ethyl ester], for which the figures for the EC50 on FPR2 [1] and at FPR1 [2] were 16400 ± 3300 nM and 7.9 ± 1.4 µM, respectively.

With `COc1cccc(NC(=O)c2cc(C#N)c(=O)n(CC(=O)Nc3ccc(Br)cc3)c2C)c1` [Compound 9a, 1-[(4-Bromophenylcarbamoyl)methyl]-5-cyano-2-methyl-6-oxo-1,6-dihydro-pyridine-3-carboxylic acid (3-methoxyphenyl) amide], the EC50 came out at 310 ± 90 nM on FPR2 [1] and 3.9 ± 1.2 µM on FPR1 [2].

For `CCCn1ccc(=O)n(CC(=O)Nc2ccc(Br)cc2)c1=O` [Compound 11d, N-(4-Bromophenyl)-2-(2,6-dioxo-3-propyl-3,6-dihydropyrimidin-1(2H)-yl)acetamide], the EC50 was determined as 4100 ± 1300 nM on FPR2 [1] and 5.5 ± 1.6 µM at FPR1 [2].

As for `CC(C)c1c(NC(=O)Nc2ccc(Cl)cc2)c(=O)n(-c2ccccc2)n1C` [Cpd43], the “effect on arthritis disease severity” value in [5] was “significantly reduced disease severity”.

Regarding `COc1cccc(Nc2c(C(C)=O)c(C)nn(CC(=O)Nc3ccc(Br)cc3)c2=O)c1` [EC10], in test [6] (10 and 30 mg/kg p.o., 15 to 60 min, CFA + vehicle 62.8 ± 3.1 g), the “Δ Weight (incapacitance test)” value is 40.2 ± 1.1 g. Besides, the results for the EC50 in the test on FPR3, at FPR1 [7] and at FPR2 [8] were 210 nM, 45 nM and 170 nM, respectively. In [9] (10 and 30 mg/kg p.o., between 15 and 60 min, similar efficacy as EC3), the “effect on pain threshold (paw pressure test)” value was “increased the pain threshold”.

Take `COc1cccc(-c2cc(C#N)c(=O)n(CC(=O)Nc3ccc(Br)cc3)c2C)c1` [Compound 2a, N-(4-Bromophenyl)-2-[3-cyano-5-(3-methoxyphenyl)-6-methyl-2-oxopyridin-1(2H)-yl]acetamide]: on FPR2 [1] (ratio of EC50 values), the “preference for FPR2 versus FPR1” value is reported as 10 fold. For the same compound, the “effect on postural unbalance (incapacitance test)” value in test [6] (10 and 30 mg/kg p.o., between 15 and 60 min after administration) is “significantly reduced the postural unbalance”. In addition, the EC50 with human neutrophils [3] was determined as 20 ± 4 nM. Moreover, in the test on human neutrophils [4], the IC50 was found to be 6.1 ± 1.1 µM. The “effect on pain threshold (paw pressure test)” value in test [9] (10 mg/kg p.o., day 14 after CFA) was “effective between 30 and 60 min”. In test [9] (30 mg/kg p.o., day 14 after CFA, 15 to 45 min, CFA + vehicle 37.5 ± 1 g), the “pain threshold (paw pressure test)” value came to 63.3 ± 2 g.

Consider `COc1ccc(-c2cc(C#N)c(=O)n(CC(=O)Nc3ccc(Br)cc3)c2C)cc1OC` [Compound 2c, N-(4-Bromophenyl)-2-[3-cyano-5-(3,4-dimethoxyphenyl)-6-methyl-2-oxopyridin-1(2H)-yl]acetamide], for which the EC50 was determined as 600 ± 200 nM at FPR2 [1], 33.2 ± 4.9 µM on FPR1 [2] and 60 ± 15 nM in the test with human neutrophils [3]. Further, the IC50 in the test on human neutrophils [4] amounted to 18.8 ± 3.2 µM.

For `CC(C)Cc1ccc(C(C)C(=O)O)cc1` (centres unmarked) [Ibuprofen, ibuprofen, reference compound], the “Δ Weight (incapacitance test)” value in test [6] (100 mg kg−1 p.o., 15 to 30 min, CFA + vehicle 62.6 ± 2.5 g) came out at 34.7 ± 6.1 g.
